From ChEMBL document CHEMBL1156357, “Catalytic inhibition of topoisomerase IIalpha by demethylzeylasterone, a 6-oxophenolic triterpenoid from Kokoona zeylanica” (J Nat Prod, 2001) come the findings set out here.

Calls of active or inactive are those of the source. The calls are words filed in the database; no cut-off is given here.

For experiment [1], the target named is T1, DNA topoisomerase 2-alpha (Homo sapiens, UniProt P11388). Nature of the experiment: Inhibition of human topoisomerase 2 p170alpha assessed as relaxation of lambda ZAPII plasmid Bluescript KS+ DNA at 100 uM by SDS electrophoresis. In outline: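 Compound at 100 µM in 0.5% Cremophor EL, 30 min at 37 °C. Stopped with 1% SDS, then proteinase K 50 µg/mL and chloroform-isoamyl alcohol extraction. Run on 1% TAE agarose with ethidium bromide 0.5 µg/mL post-stain. Etoposide 100 µM as control.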

Experiment [2] relates to Saccharomyces cerevisiae. Nature of the experiment: DNA damaging activity against topoisomerase 2-deficient RS321N mutant yeast assessed as drug level required to produce 12 mm zone of inhibition by agar well diffusion assay. Type of experiment: functional. A digest of the protocol:
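S. cerevisiae RS321N seeded on 1% nutrient agar. Samples in 1:1 DMSO-MeOH went into 7 mm wells. The read-out was the zone (mm) of no visible growth. Several concentrations were tested, and the dose giving a 12 mm zone (IC12) was calculated by regression.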

The test system of experiment [3] is Saccharomyces cerevisiae. As to the kind of experiment: DNA damaging activity against wild type DNA repairing RAD gene expressing yeast at 200 ug/mL by agar well diffusion assay. Format: functional, organism-based. In outline: (§1)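 Yeast strains (rad52Y; RAD+ wild type) were seeded separately on 1% nutrient agar plates. Samples at 200 µg/mL in 1:1 DMSO-MeOH were placed in wells cut by removing 7 mm plugs. Activity was the width (mm) of the zone around the well with no visible yeast growth. Camptothecin and streptonigrin at 5 µg/mL served as controls.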

Experiment [4] deals with Saccharomyces cerevisiae. Nature of the experiment: DNA damaging activity against topoisomerase 2-deficient rad52Y mutant yeast at 200 ug/mL by agar well diffusion assay. Type of experiment: functional, organism-based. A digest of the protocol: as §1
Experiment [5] relates to Saccharomyces cerevisiae. Nature of the experiment: DNA damaging activity against wild type DNA repairing RAD gene expressing yeast assessed as drug level required to produce 12 mm zone of inhibition by agar well diffusion assay. Type of experiment: functional. A digest of the protocol:
(§2)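 Saccharomyces cerevisiae strains (RS321N, rad52Y, RAD+) were seeded separately onto 1% nutrient agar. Samples at 200 µg/mL in 1:1 DMSO-MeOH went into 7 mm wells, and the clear growth-free zone was measured in mm. For actives, several concentrations were tested, and the dose giving a 12 mm zone (IC12) came from regression. Camptothecin and streptonigrin at 5 µg/mL served as controls.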
Background: In agar diffusion tests the substance spreads into inoculated agar from a disc or well.

Experiment [6] relates to Saccharomyces cerevisiae. As to the kind of experiment: DNA damaging activity against topoisomerase 2-deficient rad52Y mutant yeast assessed as drug level required to produce 12 mm zone of inhibition by agar well diffusion assay. Format: functional. In outline:
as §2

The next experiment concerns MCF7. Nature of the experiment: Cytotoxicity against human MCF7 cells after 48 hrs by MTT assay. Format: functional, cell-based. As to conditions: MCF7, 48 h. In outline:
(§3)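 Cells kept in RPMI with 10% FBS at 37 °C, 5% CO2. Log-phase cells were treated in triplicate with 0-10 µM compound for 48 h at 37 °C in humidified 5% CO2. Viability was read by MTT absorbance on a plate reader.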
In general terms: Formazan colour is commonly taken as a measure of viable cells.

Experiment [7] has as its target T1, DNA topoisomerase 2-alpha. As to the kind of experiment: Inhibition of human topoisomerase 2 p170alpha assessed as movement supercoiled lambda ZAPII plasmid Bluescript KS+ DNA at 100 uM after 60 mins by electrophoretic mobility shift assay. A digest of the protocol: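 Mobility shift with pBlueScript KS(+) and 6 units human topo II (p170) in ATP-free buffer. Buffer, running buffer and gel were all at pH 6.4. Compound at 100 µM, with etoposide 50 µM as control. No SDS/proteinase K stop; samples loaded directly onto a TAE gel containing 1.0 µg/mL ethidium bromide.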

Another experiment relates to NCI-H460. As to the kind of experiment: Cytotoxicity against human NCI-H460 cells after 48 hrs by MTT assay at up to 10 uM. Format: functional, cell-based. A digest of the protocol:
as §3

The next experiment relates to Nucleic Acid. As to the kind of experiment: Displacement of methyl green dye from DNA by spectrophotometry. Format: nucleic-acid assay. In outline:
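Daunomycin (50 µg/mL) was the positive control. Methyl green absorbance was read on a plate reader.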

Experiment [8] addresses T1, DNA topoisomerase 2-alpha. Nature of the experiment: Inhibition of human topoisomerase 2 p170alpha assessed as relaxation of lambda ZAPII plasmid Bluescript KS+ DNA by SDS electrophoresis. In outline: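 Supercoiled pBlueScript KS(+) (about 200 ng) relaxed by 4 units human topo II (p170) in Tris-HCl pH 8.0 buffer with 120 mM KCl, 10 mM MgCl2, 0.5 mM ATP and DTT. Compound in 0.5% Cremophor EL, dilution series in triplicate, 30 min at 37 °C. SDS/proteinase K stop, then 1% TAE agarose gel with ethidium bromide staining. IC50 from the dilution series.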

The next experiment deals with SF-268. Nature of the experiment: Cytotoxicity against human SF268 cells after 48 hrs by MTT assay at up to 10 uM. Type of experiment: functional, cell-based. A digest of the protocol: as §3

T1 sequence (P11388 whole entry): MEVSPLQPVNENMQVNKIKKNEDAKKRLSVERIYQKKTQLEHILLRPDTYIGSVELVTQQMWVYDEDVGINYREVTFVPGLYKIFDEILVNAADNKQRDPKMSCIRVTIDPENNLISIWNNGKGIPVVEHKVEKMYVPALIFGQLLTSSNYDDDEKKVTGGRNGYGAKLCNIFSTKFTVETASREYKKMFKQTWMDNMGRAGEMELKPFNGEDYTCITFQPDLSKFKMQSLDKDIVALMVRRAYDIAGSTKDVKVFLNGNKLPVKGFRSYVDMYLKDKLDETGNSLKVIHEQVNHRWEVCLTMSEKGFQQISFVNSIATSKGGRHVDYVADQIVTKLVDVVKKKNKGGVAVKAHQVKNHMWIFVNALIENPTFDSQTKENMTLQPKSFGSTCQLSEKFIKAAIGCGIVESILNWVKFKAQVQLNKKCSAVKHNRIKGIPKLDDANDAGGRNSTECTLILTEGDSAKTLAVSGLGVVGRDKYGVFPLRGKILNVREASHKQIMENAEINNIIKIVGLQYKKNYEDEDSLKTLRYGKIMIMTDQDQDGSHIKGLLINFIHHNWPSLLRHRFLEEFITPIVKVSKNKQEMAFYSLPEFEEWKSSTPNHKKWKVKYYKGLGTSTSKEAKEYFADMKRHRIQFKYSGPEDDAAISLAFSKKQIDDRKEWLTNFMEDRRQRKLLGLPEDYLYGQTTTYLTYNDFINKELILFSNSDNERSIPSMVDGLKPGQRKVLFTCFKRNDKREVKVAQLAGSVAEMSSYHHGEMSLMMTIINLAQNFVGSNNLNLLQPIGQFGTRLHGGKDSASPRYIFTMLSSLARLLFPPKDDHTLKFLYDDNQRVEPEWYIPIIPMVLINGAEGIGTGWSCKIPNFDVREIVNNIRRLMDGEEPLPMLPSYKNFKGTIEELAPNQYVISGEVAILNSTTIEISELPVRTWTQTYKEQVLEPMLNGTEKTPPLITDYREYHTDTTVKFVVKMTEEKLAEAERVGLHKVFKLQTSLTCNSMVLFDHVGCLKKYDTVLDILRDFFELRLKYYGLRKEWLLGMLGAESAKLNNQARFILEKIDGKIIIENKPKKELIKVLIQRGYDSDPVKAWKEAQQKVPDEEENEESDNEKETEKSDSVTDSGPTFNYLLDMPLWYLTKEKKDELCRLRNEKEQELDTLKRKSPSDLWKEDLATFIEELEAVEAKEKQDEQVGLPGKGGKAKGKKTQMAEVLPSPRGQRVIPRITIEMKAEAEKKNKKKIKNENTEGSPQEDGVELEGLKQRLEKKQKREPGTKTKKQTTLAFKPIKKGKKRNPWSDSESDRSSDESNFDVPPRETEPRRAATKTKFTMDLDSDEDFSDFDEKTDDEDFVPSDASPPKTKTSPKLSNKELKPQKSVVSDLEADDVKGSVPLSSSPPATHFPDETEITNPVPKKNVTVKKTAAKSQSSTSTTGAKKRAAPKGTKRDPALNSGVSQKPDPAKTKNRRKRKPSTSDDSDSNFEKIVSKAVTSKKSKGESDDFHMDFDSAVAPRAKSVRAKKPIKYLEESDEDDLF

Regarding `COC(=O)[C@]1(C)CC[C@]2(C)CC[C@]3(C)C4=CC(=O)c5c(cc(O)c(O)c5C(=O)O)[C@]4(C)CC[C@@]3(C)[C@@H]2C1`, the result in experiment [1] was inactive.
Same read-out and setting: the same measure for `COC(=O)[C@]1(C)CC[C@]2(C)CC[C@]3(C)C4=CC(=O)c5c(cc(O)c(O)c5C=O)[C@]4(C)CC[C@@]3(C)[C@@H]2C1`: “inactive”.
`COC(=O)[C@]1(C)CC[C@]2(C)CC[C@]3(C)C4=CCc5c(cc(O)c(O)c5C)[C@]4(C)CC[C@@]3(C)[C@@H]2C1`: the result in experiment [1] was inactive.
Consider `COc1cc([C@@H]2c3cc4c(cc3[C@@H](O[C@@H]3O[C@@H]5CO[C@@H](C)O[C@H]5[C@H](O)[C@H]3O)[C@H]3COC(=O)[C@H]23)OCO4)cc(OC)c1O`, for which, in [1], the outcome was inactive.
In the case of `CC1=C(O)C(=O)C=C2C1=CC=C1[C@@]2(C)CC[C@@]2(C)[C@@H]3C[C@](C)(O)C(=O)C[C@]3(C)CC[C@]12C` [20ALPHA-HYDROXYTINGENONE], in the experiment with Saccharomyces cerevisiae [2], the “IC12 (concentration giving a 12 mm inhibition zone)” value stood at 185 µg/mL. Besides, the result in the experiment with Saccharomyces cerevisiae [3] and in the experiment on Saccharomyces cerevisiae [4] was inactive.
With `CC1=C2C3=CC=C4C(=CC(=O)C(O)=C4C)[C@]3(C)CC[C@@]2(C)[C@@H]2C[C@@H](C)[C@@H](O)C(=O)C2C1` (stereo not given in full) [BALAENONOL], the “IC12 (concentration giving a 12 mm inhibition zone)” value in the experiment with Saccharomyces cerevisiae [2] amounted to 220 µg/mL. Further, the result in the experiment on Saccharomyces cerevisiae [3] and in the experiment on Saccharomyces cerevisiae [4] was inactive.
On to `CC[C@@]1(O)C(=O)OCc2c1cc1n(c2=O)Cc2cc3ccccc3nc2-1` [CAMPTOTHECIN], for which the Activity is 110 µg/mL with Saccharomyces cerevisiae [5] and 0.6 µg/mL in the experiment on Saccharomyces cerevisiae [6]. For the same molecule, in the experiment on Saccharomyces cerevisiae [2], the “IC12 (concentration giving a 12 mm inhibition zone)” value is more than 20 µg/mL.
Usually IC50 stands for the concentration needed to halve the response being measured. On to `C[C@@]1(C(=O)O)CC[C@]2(C)CC[C@]3(C)C4=CC(=O)c5c(cc(O)c(O)c5C(=O)O)[C@]4(C)CC[C@@]3(C)[C@@H]2C1` [DEMETHYLZEYLASTERONE], for which the IC50 in the experiment on MCF7 is 12.5 µM; in [8], 17.6 µM. Besides, the result (in experiment [7]; with Nucleic Acid; in [1]) was Active. Also, the outcome with NCI-H460 and with SF-268 was inactive.
As for `COC1=C(N)C(=O)c2nc(-c3nc(C(=O)O)c(C)c(-c4ccc(OC)c(OC)c4O)c3N)ccc2C1=O` [STREPTONIGRIN], the “IC12 (concentration giving a 12 mm inhibition zone)” value in the experiment with Saccharomyces cerevisiae [2] was less than 0.4 µg/mL. In addition, the Activity with Saccharomyces cerevisiae [6] worked out at 0.4 µg/mL.
Consider `CC1=C(O)C(=O)C=C2C1=CC=C1[C@@]2(C)CC[C@@]2(C)[C@@H]3C[C@@H](C)C(=O)C[C@]3(C)CC[C@]12C` [TINGENONE], for which the “IC12 (concentration giving a 12 mm inhibition zone)” value in the experiment with Saccharomyces cerevisiae [2] was 325 µg/mL. Besides, the result in the experiment with Saccharomyces cerevisiae [3] and in the experiment with Saccharomyces cerevisiae [4] was inactive.
